Sampled rows, rich in hits. Any-hit rate of the full collection: about 5.2%.
M1 ag: activates the M1 muscarinic receptor; CHO-M1 cells, Fluo-4 calcium fluorescence, agonist mode; stronger effect = higher value; B-score at 10 µM; hit rate 3% among 64,000; AID 626;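 active = fluorescence rise, raw or as B-score row- and column-corrected plate score, outside the 99.7% band of its plate's samples, either direction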
M1 antag: blocks the rat M1 muscarinic receptor response to acetylcholine. B-score at 10 µM. CHO-M1 cells, Fluo-4 calcium, ACh EC80 antagonist mode; stronger effect = lower value. hit rate 3.4% among 64,000;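 active = calcium fluorescence response, raw or row-and-column corrected B-score, differing from the plate sample mean either way at a set confidence level, mostly lower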
Target sequence (P08482 whole entry, looked up): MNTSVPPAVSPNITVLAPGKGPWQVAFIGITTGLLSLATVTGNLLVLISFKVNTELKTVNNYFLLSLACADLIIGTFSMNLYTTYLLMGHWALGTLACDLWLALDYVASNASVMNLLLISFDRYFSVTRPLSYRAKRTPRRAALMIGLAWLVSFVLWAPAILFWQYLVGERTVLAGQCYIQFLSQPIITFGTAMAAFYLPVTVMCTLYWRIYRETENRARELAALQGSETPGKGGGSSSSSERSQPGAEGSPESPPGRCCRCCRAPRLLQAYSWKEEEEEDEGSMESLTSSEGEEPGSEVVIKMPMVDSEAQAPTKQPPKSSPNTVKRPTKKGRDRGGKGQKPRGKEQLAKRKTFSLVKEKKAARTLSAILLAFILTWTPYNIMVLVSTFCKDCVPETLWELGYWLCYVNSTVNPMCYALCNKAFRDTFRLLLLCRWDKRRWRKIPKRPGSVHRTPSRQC
AP ELISA ortho: alternative pathway complement inhibition, orthogonal assay; Human serum alternative complement pathway, LPS-coated ELISA, C3 deposition; tested in compound mixtures; hit rate 0.08% among 62,000; inhibition, % at 5 µM;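 active = inhibition above 30% in each of the two pooled mixtures holding the compound, so the lower value exceeds 30%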
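Test system: human serum complement alternative pathway, C3 deposition onto LPS / Medium: Mg2+-EGTA GVB++ buffer containing human serum at 1:15 dilution / Probe or stimulus: Plate-bound LPS / Times: 1 h at 37 °C / Signal: ELISA with HRP anti-human C3 antibody, TMB substrate, absorbance 450 nm / Measure: percent inhibition / Repeats: two pool placements per compound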
Ecoli WT expand: growth inhibitors of E. coli BW25113 wild type; growth inhibition, % at 100 µM; OD600 absorbance; hit rate 0.15% among 98,000;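 active = growth inhibition above about 50% at one test dose, limit read from the data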;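 note: growth measured after 20 h incubation at 37 °C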
tolC growth inh: blocks growth of E. coli BW25113 tolC mutant. growth inhibition, % at 10 µM (by protocol). hit rate 2.2% among 65,000. OD615;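 active = growth inhibition at or above a cutoff equal to the mean over every tested compound plus 3 SD, cut at about 60% in these data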;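 note: growth measured after 20 h incubation at 37 °C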
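Test system: E. coli BW25113 ΔtolC::kan bacteria; incubation: 37 °C, 20 h exposure; medium: LB broth supplemented with 50 µg/mL kanamycin; read-out basis: percent growth inhibition; signal: A615 absorbance measurement; compound: 10 µM final, single dose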
WNV protease inh: blocks West Nile virus NS2B-NS3 protease activity; AID 577; P06935; z-score (concentration not given with the values); hit rate 0.18% among 65,000; WNV NS2B-NS3 protease, fluorogenic substrate Ex360/Em465; stronger effect = lower value; in the data active = z-score below about -3
M1 antag conf: M1 muscarinic receptor (rat) antagonism, confirmed; hit rate 43% among 1,700; calcium response (max-min fluorescence) at 10 µM; shares compounds with M1 antag; AID 677; CHO-M1 cells, Fluo-4 calcium, ACh EC80 antagonism; stronger effect = lower value;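 active = calcium response below the same-plate mean of wells given acetylcholine alone at its 80%-effect dose, minus 3 SD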
mGluR4 antag: mGluR4 (human) activity, M1 antagonist secondary assay | shares compounds with M1 antag | CHO-mGluR4 calcium flux, Fluo-4 fluorescence, glutamate EC80; stronger effect = lower value | fluorescence response (max-min) at 10 µM | hit rate 0.9% among 1,700;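 active = fluorescence response below the plate's average for near-maximal glutamate wells, less 3 SD of those wells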;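 note: raw unnormalized fluorescence span taken in the window right after glutamate addition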
A number is an active result; i = inactive; nt = no result shown.

SMILES	M1 ag	M1 antag	AP ELISA ortho	Ecoli WT expand	tolC growth inh	WNV protease inh	M1 antag conf	mGluR4 antag
Cc1ccc(CNc2ncc(-c3ccc4c(c3)OCO4)n2C)cc1	i	-2.9	i	i	i	i	447	i
COc1cccc(-c2cc(C(=O)NCCCn3ccnc3)no2)c1	nt	nt	nt	i	nt	nt	nt	nt
CCC(=C(c1ccc(OC)cc1)c1ccc(OC)cc1)c1cn(CC(O)CN2CCN(C)CC2)c2ccccc12 (stereo not given)	nt	nt	nt	i	nt	nt	nt	nt
COc1ccccc1S(=O)Cc1ccc(C(=O)NCc2ccccc2Cl)o1 (stereo not given)	i	i	i	i	i	i	nt	nt
CCOC(=O)Cc1csc(NC(=O)c2ccc(Cl)nc2)n1	nt	nt	nt	i	nt	nt	nt	nt
c1coc(Cn2c(SCc3nc4ccccc4[nH]3)nnc2-c2cccs2)c1	i	-2.34	i	i	i	i	i	i
COc1cccc(N=c2oc3c(C)ncc(CO)c3cc2C(=O)Nc2ccccc2OC)c1	nt	nt	nt	i	nt	nt	nt	nt
O=C(NCc1ccncc1)c1cccc(Cn2cc(Br)cn2)c1	i	-10	i	i	i	i	88	i
O=S(=O)(c1ccc(Oc2ccc(Cl)cc2)c(S(=O)(=O)N2CCCCC2)c1)N1CCCCC1	nt	nt	nt	i	nt	nt	nt	nt
CN1CCN(C(=O)c2ccc(COc3ccc(Cl)cc3Cl)cc2)CC1	i	-2.7	i	i	i	i	i	i
CC(C)(C)S(=O)(=O)c1ccccc1C(=O)O	i	i	i	i	i	i	nt	nt
CCCN(CCC)CCCNC(=O)c1cc2c(=O)n(C)c3ccccc3c2n1C	i	-4.38	i	i	i	i	441	i
Cc1noc(C)c1S(=O)(=O)Nc1ccc(C(=O)N2CCN(c3ccc(Cl)cc3)CC2)cc1	i	-2.4	i	i	i	i	i	i
c1cncc(C(c2nnnn2C2CCCC2)N2CCCC2)c1 (stereo not given)	i	-2	i	i	i	i	i	i
N#Cc1nc(COc2ccccc2F)oc1N1CCCCCC1	i	-1.9	i	i	i	i	i	i
O=C(COC(=O)c1ccncc1)Nc1cccc(Cl)c1	nt	nt	nt	i	nt	nt	nt	nt
CC(C)c1ccc(NC(=O)C2C3C=CC4(CN(CCCN5CCOCC5)C(=O)C24)O3)cc1 (stereo not given)	i	i	i	i	i	i	nt	nt
Cc1ncsc1CCSc1nc2ccccc2c(=O)n1C	i	i	nt	i	i	i	nt	nt
Cc1cc(=O)[nH]c(SCC(=O)N2CCCCCC2)n1	i	i	i	i	i	i	nt	nt
CCN1CCN(c2ccc(NC(=O)c3cccc4ncccc34)cc2)CC1	i	-5.09	i	i	i	i	i	i
COc1ccc(N2C(N)=C(C#N)C(c3cccnc3)C3=C2CC(C)(C)CC3=O)cc1 (stereo not given)	i	i	i	i	i	i	nt	nt
O=[N+]([O-])c1ccc(O)c(-c2nc(-c3ccccc3)c(-c3cccs3)[nH]2)c1	nt	nt	nt	i	nt	nt	nt	nt
CC12CCC(c3c(C(=O)Nc4nccs4)nn(-c4ccccc4)c31)C2(C)C (stereo not given)	i	i	i	i	i	i	nt	nt
Cc1noc(C)c1S(=O)(=O)N1CCC(C(=O)N2CCN(c3ccc(F)cc3)CC2)CC1	i	-1.9	i	i	i	i	i	i
CC1(C)CC(=O)C2=C(C1)Oc1nc3ccccc3cc1C2C(C#N)C#N (stereo not given)	i	i	nt	i	i	i	nt	nt
SMILES	M1 ag	M1 antag	AP ELISA ortho	Ecoli WT expand	tolC growth inh	WNV protease inh	M1 antag conf	mGluR4 antag
CCN1CCN(c2cc(C)c3cc(NC(=O)c4ccc5c(c4)OCO5)ccc3n2)CC1	i	-2.64	i	i	i	i	502	i
Nc1nncn1C(=O)CCCOc1ccc(Cl)cc1Cl	i	i	i	i	i	i	nt	nt
COn1c(SCc2ccc(C)cc2C)nc2ccccc2c1=O	nt	nt	nt	i	nt	nt	nt	nt
CCCCN(CC)CCNC(=O)c1cc2c(=O)n(C)c3ccccc3c2n1C	i	-4.25	i	i	i	i	412	i
CCN(CC)c1ccc(C2C(C(=O)OCCOC)=C(C)NC3=C2C(=O)CCC3)cc1 (stereo not given)	i	-10	i	i	i	i	222	i
CC(C)[C@H](NC(=O)OC(C)(C)C)c1nnc(SCC(=O)Nc2ccc(Br)cc2)o1	i	i	i	i	i	i	nt	nt
CN(CC(=O)NCc1cccs1)S(=O)(=O)c1cccc2nsnc12	i	i	i	i	i	i	nt	nt
O=C(NCc1ccco1)c1cc2cc3ccc(Cl)cc3nc2o1	i	-2.5	i	i	i	i	i	i
CCOC(=O)CCNC(=O)CNC(=O)OCc1ccccc1	i	i	i	i	i	i	nt	nt
COc1ccc(NC(=O)CC2Oc3ccc(C)cc3NC2=O)cc1 (stereo not given)	i	i	i	i	i	i	nt	nt
CCOc1ccc(C(=O)CCN2CCCCCC2)cc1	i	-2.5	i	i	nt	i	i	i
O=C(Nc1cccc(S(=O)(=O)C(F)F)c1)c1ccc(Cl)c(S(=O)(=O)N2CCOCC2)c1	i	-2.24	i	i	i	i	i	104
CCc1sc(C(=O)NC)cc1Br	i	i	i	i	i	i	nt	nt
Cc1ccc(S(=O)(=O)Nn2c(C)ccc2C)cc1	i	i	i	i	i	i	nt	nt
Cc1ccc(C)n1-c1ccc(-c2nnc3n2CCCCC3)s1	i	-1.4	i	i	i	i	i	i
Nc1nc(CN2CCOCC2)cs1	i	-0.83	i	i	i	i	i	i
Nc1nc(Br)c2c(F)cccc2c1-c1ccc(F)cc1	nt	nt	nt	i	nt	nt	nt	nt
COC(=O)c1ccc(NC(=O)CCN2CCCCC2)cc1	i	-1.3	i	i	i	i	553	i
CC1CCN(CC(C)OC(=O)c2ccc3c(c2)OCCO3)CC1 (stereo not given)	i	-12	i	i	i	i	92	i
Cc1cc2c(c(=O)n1CCN(C)C)C(c1ccncc1)C(C#N)=C(N)O2 (stereo not given)	i	-2.9	i	i	i	i	i	i
CCCn1nc2cc(C(=O)NCCc3cccs3)ccc2c1OCC	nt	nt	nt	i	nt	nt	nt	nt
CCOC(=O)N1CCC(N2Cc3cccc(C(=O)NCc4ccccn4)c3C2=O)CC1	i	-2.5	i	i	i	i	500	i
CO/N=C(/CS(=O)(=O)Cc1ccccc1Cl)c1ccc(Cl)cc1Cl	nt	nt	nt	i	nt	nt	nt	nt
COc1ccccc1-c1c(C)nn2c(NCCN3CCCC3)cc(C)nc12	i	-1.85	i	i	i	i	i	i
Cc1ccc2nc(NC3=NCN(Cc4ccc5c(c4)OCO5)CN3)nc(C)c2c1	i	-4.2	i	nt	i	i	90	i
CC1CCc2nc(NC(=O)CN3CCOCC3)sc2C1 (stereo not given)	i	-4.02	i	i	i	i	i	i
